Tested on: HEK-293T
Assay: Multiplex assay against HEK293T
Type: toxicity, cell-based
Details: human
Summary of the method: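 Imaging took place on a CQ1 microscope at 37°C and 5% CO2 once compound had been added to live cells stained at seeding with Hoechst33342, BioTracker Green Microtubule Cytoskeleton Dye, MitoTracker Red and Annexin V Alexa Fluor 680. CellPathfinder machine-learning gating classed cells as Hoechst high-intensity objects or normal cells, classed normal cells as having healthy, pyknosed or fragmented nuclei, and classed pyknosed cells as mitotic or apoptotic. Tubulin, mitochondrial-mass and membrane-permeability phenotypes are per cents of the healthy-nucleus cells.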

[1] = 12 h, 1 µM, compound concentration 1 uM, replicate 1
[2] = 12 h, 1 µM, compound concentration 1 uM, replicate 2
[3] = 12 h, 10 µM, compound concentration 10 uM, replicate 1
[4] = 12 h, 10 µM, compound concentration 10 uM, replicate 2
[5] = 24 h, 1 µM, compound concentration 1 uM, replicate 1
[6] = 24 h, 1 µM, compound concentration 1 uM, replicate 2
[7] = 24 h, 10 µM, compound concentration 10 uM, replicate 1
[8] = 24 h, 10 µM, compound concentration 10 uM, replicate 2
[9] = 48 h, 1 µM, compound concentration 1 uM, replicate 1
[10] = 48 h, 1 µM, compound concentration 1 uM, replicate 2
[11] = 48 h, 10 µM, compound concentration 10 uM, replicate 1
[12] = 48 h, 10 µM, compound concentration 10 uM, replicate 2

Cc1cc(-c2ccc3c(c2)CC[C@H]3N2CC3(CCN(C(=O)Cc4cn5cc(C)sc5n4)CC3)C2)ncn1 [PF-5190457]
Population Apoptotic (%) [1]: 36% | Population Fragmented Nuclei (%) [1]: 5% | Population Healthy Nuclei (%) [1]: 83% | Population Hoechst High Intensity Objects (%) [1]: 5% | Population Membrane Permeable-Phenotype (%) [1]: 0% | Population Mitochondria Different-Phenotype (%) [1]: 40% | Population Mitotic Cells (%) [1]: 63% | Population Normal (%) [1]: 94% | Population Pyknosed Nuclei (%) [1]: 11% | Population Tubulin-Different-Phenotype (%) [1]: 25% | Total Cell Count [1]: 418 | Population Apoptotic (%) [2]: 47% | Population Fragmented Nuclei (%) [2]: 8% | Population Healthy Nuclei (%) [2]: 72% | Population Hoechst High Intensity Objects (%) [2]: 10% | Population Mitochondria Different-Phenotype (%) [2]: 53% | Population Mitotic Cells (%) [2]: 52% | Population Normal (%) [2]: 89% | Population Pyknosed Nuclei (%) [2]: 19% | Population Tubulin-Different-Phenotype (%) [2]: 22% | Total Cell Count [2]: 258 | Population Apoptotic (%) [3]: 40% | Population Fragmented Nuclei (%) [3]: 9% | Population Healthy Nuclei (%) [3]: 75% | Population Hoechst High Intensity Objects (%) [3]: 11% | Population Membrane Permeable-Phenotype (%) [3]: 0% | Population Mitochondria Different-Phenotype (%) [3]: 53% | Population Mitotic Cells (%) [3]: 60% | Population Normal (%) [3]: 88% | Population Pyknosed Nuclei (%) [3]: 14% | Population Tubulin-Different-Phenotype (%) [3]: 37% | Total Cell Count [3]: 455 | Population Apoptotic (%) [4]: 54% | Population Fragmented Nuclei (%) [4]: 3% | Population Healthy Nuclei (%) [4]: 80% | Population Hoechst High Intensity Objects (%) [4]: 8% | Population Mitochondria Different-Phenotype (%) [4]: 70% | Population Mitotic Cells (%) [4]: 45% | Population Normal (%) [4]: 91% | Population Pyknosed Nuclei (%) [4]: 16% | Population Tubulin-Different-Phenotype (%) [4]: 40% | Total Cell Count [4]: 322 | Population Apoptotic (%) [5]: 21% | Population Fragmented Nuclei (%) [5]: 8% | Population Healthy Nuclei (%) [5]: 77% | Population Hoechst High Intensity Objects (%) [5]: 2% | Population Membrane Permeable-Phenotype (%) [5]: 0% | Population Mitochondria Different-Phenotype (%) [5]: 24% | Population Mitotic Cells (%) [5]: 78% | Population Normal (%) [5]: 97% | Population Pyknosed Nuclei (%) [5]: 13% | Population Tubulin-Different-Phenotype (%) [5]: 16% | Total Cell Count [5]: 549 | Population Apoptotic (%) [6]: 45% | Population Fragmented Nuclei (%) [6]: 11% | Population Healthy Nuclei (%) [6]: 78% | Population Hoechst High Intensity Objects (%) [6]: 7% | Population Membrane Permeable-Phenotype (%) [6]: 1% | Population Mitochondria Different-Phenotype (%) [6]: 35% | Population Mitotic Cells (%) [6]: 54% | Population Normal (%) [6]: 92% | Population Pyknosed Nuclei (%) [6]: 9% | Population Tubulin-Different-Phenotype (%) [6]: 11% | Total Cell Count [6]: 352 | Population Apoptotic (%) [7]: 25% | Population Fragmented Nuclei (%) [7]: 10% | Population Healthy Nuclei (%) [7]: 75% | Population Hoechst High Intensity Objects (%) [7]: 5% | Population Membrane Permeable-Phenotype (%) [7]: 1% | Population Mitochondria Different-Phenotype (%) [7]: 28% | Population Mitotic Cells (%) [7]: 74% | Population Normal (%) [7]: 94% | Population Pyknosed Nuclei (%) [7]: 14% | Population Tubulin-Different-Phenotype (%) [7]: 30% | Total Cell Count [7]: 638 | Population Apoptotic (%) [8]: 36% | Population Fragmented Nuclei (%) [8]: 5% | Population Healthy Nuclei (%) [8]: 81% | Population Hoechst High Intensity Objects (%) [8]: 6% | Population Membrane Permeable-Phenotype (%) [8]: 0% | Population Mitochondria Different-Phenotype (%) [8]: 51% | Population Mitotic Cells (%) [8]: 63% | Population Normal (%) [8]: 93% | Population Pyknosed Nuclei (%) [8]: 13% | Population Tubulin-Different-Phenotype (%) [8]: 23% | Total Cell Count [8]: 425 | Population Apoptotic (%) [9]: 25% | Population Fragmented Nuclei (%) [9]: 14% | Population Healthy Nuclei (%) [9]: 79% | Population Hoechst High Intensity Objects (%) [9]: 1% | Population Membrane Permeable-Phenotype (%) [9]: 1% | Population Mitochondria Different-Phenotype (%) [9]: 18% | Population Mitotic Cells (%) [9]: 74% | Population Normal (%) [9]: 98% | Population Pyknosed Nuclei (%) [9]: 5% | Population Tubulin-Different-Phenotype (%) [9]: 9% | Total Cell Count [9]: 873 | Population Apoptotic (%) [10]: 39% | Population Fragmented Nuclei (%) [10]: 12% | Population Healthy Nuclei (%) [10]: 80% | Population Hoechst High Intensity Objects (%) [10]: 3% | Population Mitochondria Different-Phenotype (%) [10]: 21% | Population Mitotic Cells (%) [10]: 60% | Population Normal (%) [10]: 96% | Population Pyknosed Nuclei (%) [10]: 6% | Population Tubulin-Different-Phenotype (%) [10]: 10% | Total Cell Count [10]: 531 | Population Apoptotic (%) [11]: 24% | Population Fragmented Nuclei (%) [11]: 14% | Population Healthy Nuclei (%) [11]: 77% | Population Hoechst High Intensity Objects (%) [11]: 2% | Population Membrane Permeable-Phenotype (%) [11]: 0% | Population Mitochondria Different-Phenotype (%) [11]: 27% | Population Mitotic Cells (%) [11]: 76% | Population Normal (%) [11]: 97% | Population Pyknosed Nuclei (%) [11]: 8% | Population Tubulin-Different-Phenotype (%) [11]: 20% | Total Cell Count [11]: 927 | Population Apoptotic (%) [12]: 46% | Population Fragmented Nuclei (%) [12]: 13% | Population Healthy Nuclei (%) [12]: 78% | Population Hoechst High Intensity Objects (%) [12]: 4% | Population Mitochondria Different-Phenotype (%) [12]: 32% | Population Mitotic Cells (%) [12]: 53% | Population Normal (%) [12]: 95% | Total Cell Count [12]: 520

Source: ChEMBL document CHEMBL5058577, “EUbOPEN Chemogenomics Library 2 (Multiplex)” (2022)
